Data published in ChEMBL document CHEMBL2331343 (Bioorg Med Chem, 2013).
Calls of active or inactive are those of the source. The rule behind the calls is not given here.

molecular target: T1, D(1A) dopamine receptor (Homo sapiens, UniProt P21728); experiment: Inhibition of [3H]SCH23390 binding to dopamine D1 receptor (unknown origin) expressed in human HEK293 cells at 10 uM by liquid scintillation counter relative to control; assay type: cell-based; conditions: not given
Method in brief: (§1)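 Stably transfected HEK293T D1 membranes, […], duplicate incubation 50 min at 30 °C with [3H]SCH23390 in 50 mM Tris, 4 mM MgCl2, pH 7.4. Nonspecific binding with 10 μM SCH23390. GF/B filtration, scintillation counting.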

T1 sequence (P21728 whole entry): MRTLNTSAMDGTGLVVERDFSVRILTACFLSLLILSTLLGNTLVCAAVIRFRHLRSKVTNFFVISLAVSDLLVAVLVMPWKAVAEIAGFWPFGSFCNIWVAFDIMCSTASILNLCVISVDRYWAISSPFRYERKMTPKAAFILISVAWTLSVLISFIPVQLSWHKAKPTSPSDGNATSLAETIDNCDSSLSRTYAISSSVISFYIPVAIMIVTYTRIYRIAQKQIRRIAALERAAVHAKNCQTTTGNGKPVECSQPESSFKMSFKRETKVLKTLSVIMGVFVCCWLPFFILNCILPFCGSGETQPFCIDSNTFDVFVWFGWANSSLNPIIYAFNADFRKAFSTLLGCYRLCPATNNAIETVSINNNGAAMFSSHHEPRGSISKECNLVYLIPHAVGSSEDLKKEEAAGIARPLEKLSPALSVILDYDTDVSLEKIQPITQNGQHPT

Row | inhibition [%] | Compound
1 | 95.2 | COc1cc2c(cc1O)CCN1Cc3c(ccc(OC)c3O)C[C@@H]21
2 | 98.8 | COc1cc2c(cc1OC)[C@@H]1Cc3ccc(O)c(OC)c3CN1CC2

molecular target: T2, D(2) dopamine receptor (Homo sapiens, UniProt P14416); experiment: Displacement of [3H]spiperone from dopamine D2 receptor (unknown origin) expressed in human HEK293 cells by liquid scintillation counter; assay type: cell-based; conditions: not given
T2 sequence (P14416 whole entry): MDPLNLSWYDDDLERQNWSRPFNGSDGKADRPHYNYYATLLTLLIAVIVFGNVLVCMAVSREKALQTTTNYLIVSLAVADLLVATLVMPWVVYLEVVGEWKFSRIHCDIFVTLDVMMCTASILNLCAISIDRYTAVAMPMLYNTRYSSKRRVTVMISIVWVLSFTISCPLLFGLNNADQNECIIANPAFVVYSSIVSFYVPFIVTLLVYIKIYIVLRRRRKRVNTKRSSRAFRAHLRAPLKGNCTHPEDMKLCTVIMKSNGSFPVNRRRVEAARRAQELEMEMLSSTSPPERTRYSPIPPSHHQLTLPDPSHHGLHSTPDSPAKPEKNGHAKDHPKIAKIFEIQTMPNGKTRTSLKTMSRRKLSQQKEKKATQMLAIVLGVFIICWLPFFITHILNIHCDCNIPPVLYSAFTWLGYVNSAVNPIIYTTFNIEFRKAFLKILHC

Row | Ki [µM] | Compound
3 | > 5 | COc1cc2c(cc1O)CCN1Cc3c(ccc(OC)c3O)C[C@@H]21
4 | 0.305 | COc1cc2c(cc1OC)[C@@H]1Cc3ccc(O)c(OC)c3CN1CC2

molecular target: T3, 5-hydroxytryptamine receptor 1A (Homo sapiens, UniProt P08908); experiment: Displacement of [3H]8-OH-DPAT from 5-HT1A receptor (unknown origin) expressed in HEK293 cells by liquid scintillation counter; assay type: cell-based; conditions: not given
T3 sequence (P08908 whole entry): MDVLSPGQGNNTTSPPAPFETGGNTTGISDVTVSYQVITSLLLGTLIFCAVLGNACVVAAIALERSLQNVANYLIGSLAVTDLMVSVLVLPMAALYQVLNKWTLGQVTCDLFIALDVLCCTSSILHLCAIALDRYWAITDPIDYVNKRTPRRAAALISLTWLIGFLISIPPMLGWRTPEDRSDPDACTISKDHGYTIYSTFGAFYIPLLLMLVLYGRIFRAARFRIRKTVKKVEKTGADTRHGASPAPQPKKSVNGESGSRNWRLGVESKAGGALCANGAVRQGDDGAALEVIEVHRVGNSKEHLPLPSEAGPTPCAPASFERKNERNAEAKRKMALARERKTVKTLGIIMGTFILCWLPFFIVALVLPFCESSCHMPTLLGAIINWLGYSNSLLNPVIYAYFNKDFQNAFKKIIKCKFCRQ

Row | Ki [µM] | Compound
5 | 0.149 | COc1cc2c(cc1OC)[C@@H]1Cc3ccc(O)c(OC)c3CN1CC2

molecular target: T1, D(1A) dopamine receptor; experiment: Agonist activity at dopamine D1 receptor (unknown origin) expressed in HEK293 cells assessed as stimulation of [35S]GTPgammaS binding by scintillation proximity assay; assay type: functional, cell-based; conditions: not given

Row | EC50 [µM] | Compound
6 | 1.35 | COc1cc2c(cc1OC)[C@@H]1Cc3ccc(O)c(OC)c3CN1CC2

tested on: Rattus norvegicus; experiment: Effect on baseline startle reactivity in Sprague-Dawley rat schizophrenia model at 5 mg/kg, ip administered 10 mins prior testing monitored for 5 mins; assay type: ADME, organism-based; parameters: dose 5 mg/kg, route intraperitoneal; conditions: in vivo
Method in brief: (§2)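 Male Sprague-Dawley rats were pretreated ip with saline or compound 10 min before PCP (5 mg/kg, ip). Acoustic startle was tested 5 min after PCP, following 3 min acclimation: 40 ms, 120 dB pulse with prepulse trials, 74 dB background, 15–25 s intertrial interval, session about 20 min. %PPI = [1 − (prepulse+pulse)/(pulse alone)]×100. Startle = mean of pulse-alone trials, first 3 excluded.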

Row | Compound | Activity
7 | COc1cc2c(cc1OC)[C@@H]1Cc3ccc(O)c(OC)c3CN1CC2 | Non-toxic

tested on: Rattus norvegicus; experiment: Antipsychotic activity in Sprague-Dawley rat schizophrenia model assessed as inhibition of PCP-induced prepulse inhibition at 5 mg/kg, ip administered 10 mins prior testing monitored for 5 mins; assay type: functional, organism-based; parameters: dose 5 mg/kg; conditions: not given; method in brief: as §2

Row | Compound | inhibition
8 | COc1cc2c(cc1OC)[C@@H]1Cc3ccc(O)c(OC)c3CN1CC2 | Active

tested on: Rattus norvegicus; experiment: In vivo agonist activity at 5-HT1A receptor in WAY100635 pre-treated Sprague-Dawley rat DA neuron assessed as increase in firing rate at 1 mg/kg, iv; assay type: functional, organism-based; parameters: dose 1 mg/kg; conditions: not given
Method in brief: (§3)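 Anesthetized (chloral hydrate) Sprague-Dawley rats given raclopride, then WAY100635 before compound 1 mg/kg. VTA DA neuron single-unit firing rate and bursts analysed every 10 s as % of post-raclopride baseline. n = 5, paired t-test.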

Row | Compound | Activity
9 | COc1cc2c(cc1OC)[C@@H]1Cc3ccc(O)c(OC)c3CN1CC2 | inactive

tested on: Rattus norvegicus; experiment: In vivo agonist activity at 5-HT1A receptor in WAY100635 pre-treated Sprague-Dawley rat DA neuron assessed as increase in bursts at 1 mg/kg, iv; assay type: functional, organism-based; parameters: dose 1 mg/kg; conditions: not given; method in brief: as §3

Row | Compound | Activity
10 | COc1cc2c(cc1OC)[C@@H]1Cc3ccc(O)c(OC)c3CN1CC2 | inactive

tested on: Rattus norvegicus; experiment: In vivo agonist activity at 5-HT1A receptor in Sprague-Dawley rat DA neuron assessed as increase in bursts at 1 mg/kg, iv; assay type: functional, organism-based; parameters: dose 1 mg/kg; conditions: not given
Method in brief: (§4)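 Male Sprague-Dawley rats under chloral hydrate anesthesia (400 mg/kg ip) at 37 °C. Single-unit recording of VTA DA neurons by glass microelectrode. Raclopride 0.1 mg/kg given first, then compound 1 mg/kg. Firing rate and bursts analysed every 10 s as % of post-raclopride baseline. n = 5, paired t-test.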

Row | Compound | Activity
11 | COc1cc2c(cc1OC)[C@@H]1Cc3ccc(O)c(OC)c3CN1CC2 | Active

molecular target: T4, 5-hydroxytryptamine receptor 1A (Homo sapiens) (UniProt P08908); experiment: Inhibition of [3H]8-OH-DPAT binding to 5-HT1A receptor (unknown origin) expressed in HEK293 cells at 10 uM by liquid scintillation counter relative to control; assay type: cell-based; conditions: not given
T4 sequence (whole entry): T3 sequence (P08908 whole entry)
Method in brief: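 Membranes of HEK293T stably transfected with 5-HT1A, […], incubated in duplicate 50 min at 30 °C with [3H]8-OH-DPAT in 50 mM Tris, 4 mM MgCl2, pH 7.4. Nonspecific binding with 10 μM WAY100635. Filtration on GF/B, cold Tris/EDTA wash, scintillation counting.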

Row | inhibition [%] | Compound
12 | 60.5 | COc1cc2c(cc1O)CCN1Cc3c(ccc(OC)c3O)C[C@@H]21
13 | 97.4 | COc1cc2c(cc1OC)[C@@H]1Cc3ccc(O)c(OC)c3CN1CC2

tested on: Rattus norvegicus; experiment: In vivo agonist activity at 5-HT1A receptor in Sprague-Dawley rat DA neuron assessed as increase in firing rate at 1 mg/kg, iv in presence of WAY100635; assay type: functional, organism-based; parameters: dose 1 mg/kg; conditions: not given
Method in brief: (§5)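 VTA DA neuron single-unit recording in chloral hydrate-anesthetized Sprague-Dawley rats after raclopride 0.1 mg/kg. Compound 1 mg/kg was followed by WAY100635 1.0 mg/kg. Firing rate and bursting were analysed in 10 s bins relative to the post-raclopride baseline.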

Row | Compound | Activity
14 | COc1cc2c(cc1OC)[C@@H]1Cc3ccc(O)c(OC)c3CN1CC2 | inactive

tested on: Rattus norvegicus; experiment: Antipsychotic activity in ip dosed Sprague-Dawley rat schizophrenia model assessed as inhibition of PCP-induced hyperlocomotion administered 10 mins prior testing monitored for 5 mins; assay type: functional, organism-based; conditions: not given
Method in brief: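 Male Sprague-Dawley rats (230–280 g) given saline or compound ip 10 min before PCP 5 mg/kg. Starting 5 min after PCP, rats were video-tracked in a 40×40×45 cm open field for 30 min. Total distance recorded; n = 6–12 per group; one-way ANOVA with Tamhane post hoc test.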

Row | Compound | inhibition
15 | COc1cc2c(cc1OC)[C@@H]1Cc3ccc(O)c(OC)c3CN1CC2 | Dose-dependent effect

tested on: Rattus norvegicus; experiment: In vivo agonist activity at 5-HT1A receptor in Sprague-Dawley rat DA neuron assessed as increase in firing rate at 1 mg/kg, iv; assay type: functional; conditions: not given; method in brief: as §4

Row | Compound | Activity [%]
16 | COc1cc2c(cc1OC)[C@@H]1Cc3ccc(O)c(OC)c3CN1CC2 | 128.3

molecular target: T2, D(2) dopamine receptor; conditions: HEK293, at 10 µM

Row | inhibition [%] | Compound
17 | 79.8 | COc1cc2c(cc1O)CCN1Cc3c(ccc(OC)c3O)C[C@@H]21
18 | 88.8 | COc1cc2c(cc1OC)[C@@H]1Cc3ccc(O)c(OC)c3CN1CC2

molecular target: T1, D(1A) dopamine receptor; experiment: Displacement of [3H]SCH23390 from dopamine D1 receptor (unknown origin) expressed in human HEK293 cells by liquid scintillation counter; assay type: cell-based; conditions: not given; method in brief: as §1

Row | Ki [µM] | Compound
19 | 0.53 | COc1cc2c(cc1O)CCN1Cc3c(ccc(OC)c3O)C[C@@H]21
20 | 0.05 | COc1cc2c(cc1OC)[C@@H]1Cc3ccc(O)c(OC)c3CN1CC2

tested on: Rattus norvegicus; experiment: Antipsychotic activity in Sprague-Dawley rat schizophrenia model assessed as inhibition of PCP-induced hyperlocomotion at 2.5 mg/kg, ip administered 10 mins prior testing […]; assay type: functional, organism-based; parameters: dose 2.5 mg/kg; conditions: not given

Row | Compound | inhibition
21 | COc1cc2c(cc1OC)[C@@H]1Cc3ccc(O)c(OC)c3CN1CC2 | Active

molecular target: T2, D(2) dopamine receptor; conditions: not given

Row | IC50 [µM] | Compound
22 | 18.7 | COc1cc2c(cc1OC)[C@@H]1Cc3ccc(O)c(OC)c3CN1CC2

tested on: Rattus norvegicus; experiment: In vivo agonist activity at 5-HT1A receptor in Sprague-Dawley rat DA neuron assessed as increase in bursts at 1 mg/kg, iv in presence of WAY100635; assay type: functional, organism-based; parameters: dose 1 mg/kg; conditions: not given; method in brief: as §5

Row | Compound | Activity
23 | COc1cc2c(cc1OC)[C@@H]1Cc3ccc(O)c(OC)c3CN1CC2 | inactive

molecular target: T1, D(1A) dopamine receptor; experiment: Antagonist activity at dopamine D1 receptor (unknown origin) expressed in HEK293 cells assessed as inhibition of [35S]GTPgammaS binding by scintillation proximity assay; assay type: functional, cell-based; conditions: not given

Row | IC50 [µM] | Compound
24 | 21.3 | COc1cc2c(cc1OC)[C@@H]1Cc3ccc(O)c(OC)c3CN1CC2

molecular target: 5-hydroxytryptamine receptor 2A (Homo sapiens, UniProt P28223); experiment: Inhibition of [3H]Ketanserin binding to 5-HT2A receptor (unknown origin) expressed in HEK293 cells at 10 uM by liquid scintillation counter relative to control; assay type: cell-based; conditions: not given
Sequence (P28223 whole entry): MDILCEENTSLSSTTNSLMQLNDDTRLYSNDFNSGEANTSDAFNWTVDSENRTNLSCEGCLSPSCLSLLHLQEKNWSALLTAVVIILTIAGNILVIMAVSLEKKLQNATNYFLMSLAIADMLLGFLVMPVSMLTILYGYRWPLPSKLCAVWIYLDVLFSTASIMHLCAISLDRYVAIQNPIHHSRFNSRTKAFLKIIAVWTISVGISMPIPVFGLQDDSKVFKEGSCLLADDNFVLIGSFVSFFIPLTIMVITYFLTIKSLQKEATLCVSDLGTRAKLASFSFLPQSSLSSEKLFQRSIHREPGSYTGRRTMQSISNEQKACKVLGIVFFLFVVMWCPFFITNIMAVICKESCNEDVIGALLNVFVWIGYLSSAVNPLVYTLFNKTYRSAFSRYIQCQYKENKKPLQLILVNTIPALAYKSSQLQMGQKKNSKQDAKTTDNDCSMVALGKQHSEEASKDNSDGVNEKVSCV
Method in brief: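 Membranes of HEK293T stably transfected with 5-HT2A, […], incubated in duplicate 15 min at 37 °C with [3H]ketanserin in 50 mM Tris, 4 mM MgCl2, pH 7.4. […] GF/B filtration, cold wash, scintillation counting.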

Row | inhibition [%] | Compound
25 | 59.1 | COc1cc2c(cc1O)CCN1Cc3c(ccc(OC)c3O)C[C@@H]21
26 | 68.8 | COc1cc2c(cc1OC)[C@@H]1Cc3ccc(O)c(OC)c3CN1CC2

tested on: Rattus norvegicus; experiment: Effect on prepulse inhibition in Sprague-Dawley rat schizophrenia model at 5 mg/kg, ip administered 10 mins prior testing monitored for 5 mins; assay type: ADME, organism-based; parameters: dose 5 mg/kg, route intraperitoneal; conditions: in vivo; method in brief: as §2

Row | Compound | Activity
27 | COc1cc2c(cc1OC)[C@@H]1Cc3ccc(O)c(OC)c3CN1CC2 | Non-toxic

tested on: Rattus norvegicus; experiment: Antipsychotic activity in Sprague-Dawley rat schizophrenia model assessed as effect on 120 db noise-induced absolute acoustic startle responses at 5 mg/kg, ip administered 10 mins prior testing monitored for 5 mins; assay type: functional, organism-based; parameters: dose 5 mg/kg; conditions: not given; method in brief: as §2

Row | Compound | Activity
28 | COc1cc2c(cc1OC)[C@@H]1Cc3ccc(O)c(OC)c3CN1CC2 | inactive

molecular target: T4, 5-hydroxytryptamine receptor 1A (Homo sapiens); experiment: (§6) Agonist activity at 5-HT1A receptor (unknown origin) expressed in HEK293 cells assessed as […] of [35S]GTPgammaS binding by scintillation proximity assay; assay type: functional, cell-based; conditions: not given

Row | Emax [%] | Compound
29 | 156 | COc1cc2c(cc1OC)[C@@H]1Cc3ccc(O)c(OC)c3CN1CC2

molecular target: T3, 5-hydroxytryptamine receptor 1A; experiment: as §6; assay type: functional, cell-based; conditions: not given

Row | EC50 [µM] | Compound
30 | 0.19 | COc1cc2c(cc1OC)[C@@H]1Cc3ccc(O)c(OC)c3CN1CC2
